Source: PubChem
Only some compounds are listed: those with a hit (about 2.3% of all), similar ones and a draw of the others.
TRPC4 potent: allosteric potentiators of mouse TRPC4 channel | Q9QUQ5 | HEK293 TRPC4beta/mu-opioid, DAMGO EC20, Fluo-4 Ca2+ flux; stronger effect = higher value | B-score at 10 µM | hit rate 0.42% among 310,000 | AID 2227;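 active = B-score of calcium response area above 5 SD of library B-scores, with initial fluorescence ratio within 5 SD of library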;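 note: B-score of integrated fluorescence ratio over time as area under calcium response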
TRPC4 block: TRPC4 (mouse) channel inhibition; hit rate 0.39% among 300,000; HEK293 TRPC4beta/mu-opioid, DAMGO-evoked Fluo4 calcium flux; stronger effect = lower value; B-score at 10 µM; Q9QUQ5;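 active = B-score over 3 SD under the library average, no early fluorescence shift, positive overall ratio signal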
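Assay system: TRPC4beta/mu-opioid receptor HEK293 cell line; compound dosing: single concentration per test compound; detection: Fluo4 Ca2+ flux fluorescence; evaluation: per-well B score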
TRPC6 activator: activates the mouse TRPC6 cation channel; HEK293-TRPC6 membrane potential dye fluorescence; stronger effect = higher value; AID 2550; hit rate 0.13% among 310,000; B-score at 10 µM; Q61143;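 active = B-score of the integrated fluorescence ratio above library mean plus 3 SD, and starting fluorescence ratio within library mean plus 5 SD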;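 note: higher score means more depolarization so channel activation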
Target sequence (Q61143 whole entry, looked up): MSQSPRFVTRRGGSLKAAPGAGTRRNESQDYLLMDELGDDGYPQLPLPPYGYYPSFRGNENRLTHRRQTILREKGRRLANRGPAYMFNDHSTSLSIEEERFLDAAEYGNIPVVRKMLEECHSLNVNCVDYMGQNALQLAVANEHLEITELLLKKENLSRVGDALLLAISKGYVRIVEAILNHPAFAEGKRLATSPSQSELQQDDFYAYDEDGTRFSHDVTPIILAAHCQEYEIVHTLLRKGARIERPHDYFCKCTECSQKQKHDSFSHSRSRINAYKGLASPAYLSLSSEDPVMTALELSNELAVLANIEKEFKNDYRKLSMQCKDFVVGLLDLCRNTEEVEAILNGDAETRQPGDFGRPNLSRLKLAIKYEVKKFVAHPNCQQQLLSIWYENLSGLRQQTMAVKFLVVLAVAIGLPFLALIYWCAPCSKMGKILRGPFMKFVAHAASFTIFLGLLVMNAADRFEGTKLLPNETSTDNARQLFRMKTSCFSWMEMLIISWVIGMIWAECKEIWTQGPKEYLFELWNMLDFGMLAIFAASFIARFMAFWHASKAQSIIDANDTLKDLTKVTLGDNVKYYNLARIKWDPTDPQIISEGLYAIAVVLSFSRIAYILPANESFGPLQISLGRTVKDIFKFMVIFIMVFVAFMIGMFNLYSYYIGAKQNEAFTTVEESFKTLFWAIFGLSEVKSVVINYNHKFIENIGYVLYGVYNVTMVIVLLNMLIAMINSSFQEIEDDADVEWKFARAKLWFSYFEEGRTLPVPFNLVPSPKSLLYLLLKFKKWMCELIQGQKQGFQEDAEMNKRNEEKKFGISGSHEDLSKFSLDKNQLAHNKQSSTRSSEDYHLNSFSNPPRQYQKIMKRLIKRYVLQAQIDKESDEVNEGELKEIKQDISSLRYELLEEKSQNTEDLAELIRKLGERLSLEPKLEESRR
TRPC4 agonist: activators of mouse TRPC4 channel; Q9QUQ5; HEK293 TRPC4beta/mu-opioid, Fluo4 calcium fluorescence; stronger effect = higher value; B-score at 10 µM; hit rate 0.49% among 310,000; AID 2237;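 active = B-score above 5 SD of library B-scores, and initial fluorescence ratio not above library mean plus 5 SD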;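 note: positive B-score marks a calcium rise read as TRPC4 activation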
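Assay system: HEK293 stable line with TRPC4beta plus mu-opioid receptor; schedule: 45 min room-temperature Fluo4 loading, 110 s read; technique: kinetic Fluo4 calcium fluorescence; evaluation: integrated baseline-normalised fluorescence ratio, converted to per-well B score; controls: buffer (low) and maximal DAMGO (high)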
TRPC6 inhibitor: blocks the mouse TRPC6 cation channel; Q61143; HEK293-TRPC6, membrane potential dye, ACh-evoked depolarization; stronger effect = lower value; B-score at 10 µM; hit rate 1.1% among 310,000;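 active = B-score under library mean minus 3 SD, initial fluorescence not abnormally high, positive integrated signal ratio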;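 note: B-score derived from integrated fluorescence ratio over the kinetic read; more negative B-score means stronger inhibition of depolarization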
TRPC4 spec 2: mouse TRPC4 off-target activity of TRPC6 inhibitors, second screen | shares compounds with TRPC6 inhibitor | HEK293 TRPC4/MOR, membrane potential dye fluorescence; channel activated by saturating DAMGO dose | inhibition, % at 10 µM | hit rate 42% among 920 | AID 2776;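 active = compounds whose fluorescence signal differed from control wells by over 3 SD, either direction, in both duplicate plates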
TRPC4 spec: selectivity of TRPC6 inhibitors: effect on mouse TRPC4. shares compounds with TRPC6 inhibitor. HEK293 TRPC4/mu-opioid, membrane potential fluorescence. activity change, negative = inhibition, % at 10 µM. hit rate 61% among 920;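 active = rise or fall in signal beyond 3 SD of buffer-only wells in both replicate plates, either sign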;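 note: integrated kinetic ratio of fluorescence range over baseline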
HEK293 MPD ctr 2-1: second counter-screen for TRPC6 inhibitors: parental HEK293 cells. shares compounds with TRPC6 inhibitor. parental HEK293 membrane potential dye fluorescence; maximal acetylcholine challenge after compound addition. signal change vs control, % at 10 µM. hit rate 31% among 920;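 active = membrane potential signal moving either way by over 3 SD of the maximum-effect control, in both duplicate plates, meaning non-specific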
HEK293 MPD ctr-1: counter-screen for TRPC6 inhibitors: effect in parental HEK293 cells | hit rate 60% among 920 | AID 2780 | membrane potential signal change, % at 10 µM | parental HEK293 membrane potential dye fluorescence | shares compounds with TRPC6 inhibitor;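 active = membrane potential signal shifting up or down by more than 3 SD of buffer-only wells, on both duplicate plates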
HEK293 MPD ctr-2: parental HEK293 nonspecific activity of TRPC6 modulators; shares compounds with TRPC6 inhibitor; membrane potential dye fluorescence; membrane potential signal change, % at 10 µM; hit rate 51% among 2,400; AID 488924;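 active = membrane potential signal moves up or down beyond 5 SD from buffer-only wells, on both duplicate plates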
HEK293 MPD ctr 2-2: second check of TRPC6 modulator effects in parental HEK293 cells; membrane potential dye fluorescence; after compound, maximal acetylcholine stimulation; shares compounds with TRPC6 inhibitor; inhibition, % at 10 µM; hit rate 14% among 2,400;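 active = membrane potential signal drops by more than 5 SD from the mean control signal, in both duplicate plates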;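 note: plate controls were acetylcholine ECmax control wells for no effect and buffer only wells for full effect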
TRPC4/MOR mod: tests whether TRPC6 modulators also affect mouse TRPC4. shares compounds with TRPC6 inhibitor. HEK293 TRPC4/mu-opioid, membrane potential fluorescence. percent change from control (negative = decrease, positive = increase), % at 10 µM. hit rate 69% among 2,400. AID 488927;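 active = membrane potential signal moved up or down beyond 5 SD of buffer control wells, in both duplicate plates, actives on both sides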;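 note: plate controls were assay buffer wells for no effect and DAMGO maximal-effect wells for full effect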
TRPC4/MOR inh 2: second selectivity test of TRPC6 modulators against mouse TRPC4 | hit rate 55% among 2,400 | HEK293 TRPC4/mu-opioid, membrane potential dye fluorescence; stimulated with maximal-effect DAMGO | shares compounds with TRPC6 inhibitor | inhibition, % at 10 µM;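 active = drop in membrane potential signal beyond 5 SD of the control wells in both duplicate plates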;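 note: TRPC4 counter screen for TRPC6 hits run under conditions tuned for TRPC6 not TRPC4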
TRPC6 block conf: confirmation of mouse TRPC6 inhibitors; HEK293-TRPC6, membrane potential dye, ACh-evoked depolarization; AID 488960; inhibition, % at 10 µM; hit rate 43% among 3,300; shares compounds with TRPC6 inhibitor;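 active = fluorescence ratio falls more than 5 SD below the full-stimulation control mean, in both duplicate runs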;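 note: integrated fluorescence ratio of peak minus minimum over baseline after agonist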
TRPC6 act confirm: mouse TRPC6 activator confirmation. shares compounds with TRPC6 inhibitor. HEK293-TRPC6 membrane potential dye fluorescence, FDSS. activation, % at 10 µM. hit rate 11% among 2,800;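 active = ratio signal rise beyond 5 SD above unstimulated control wells' mean, seen in both duplicate runs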;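 note: plate controls were buffer EC0 wells for no effect and acetylcholine ECmax response for full effect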
* = called active by the depositor; i = inactive; nt = no result given.

SMILES | TRPC4 potent | TRPC4 block | TRPC6 activator | TRPC4 agonist | TRPC6 inhibitor | HEK293 MPD ctr-2 | HEK293 MPD ctr 2-2 | TRPC4/MOR mod | TRPC4/MOR inh 2 | TRPC6 block conf | TRPC6 act confirm | others
CN(C)/C(Cn1cncn1)=C1/N=C(c2ccccc2)OC1=O | i | i | i | i | i | nt | nt | nt | nt | nt | nt
COc1ccc(CN2CCN(Cc3ccc(C)cc3)CC2)c(OC)c1 | i | i | i | i | i | nt | nt | nt | nt | nt | nt
O=C(CCN1CCOCC1)N1c2ccccc2Sc2ccc(Cl)cc21 | i | i | i | i | -5.2* | i | 75%* | 14%* | i | 50%* | nt
Cc1nc2c(c(=O)c3ccccc3n2C)c(=O)n1C1CCCCCC1 | i | i | i | i | i | nt | nt | nt | nt | nt | nt
O=C(NNS(=O)(=O)c1ccc(F)cc1)C1CCN(Cc2cccc(F)c2)CC1 | i | i | i | i | -5* | i | i | i | i | i | i
COc1ccc(CN2C(=O)c3cccc4cccc2c34)cc1F | i | i | i | i | i | nt | nt | nt | nt | nt | nt
CCC(C)c1ccccc1NC(=O)C(C)OC(=O)c1ccco1 (centres undefined) | i | i | i | i | i | nt | nt | nt | nt | nt | nt
CCN(CC)CCNc1nc2c(c(=O)[nH]c(=O)n2C)n1CC(O)COc1ccc(Cl)cc1Cl (centres undefined) | i | i | i | i | -8.8* | -308%* | 58%* | -56%* | 35%* | 42%* | i
CCC(C)NC(=O)CCC(=O)Nc1ccc2nc(N3CCOCC3)cc(C)c2c1 (centres undefined) | i | i | i | i | -5.5* | -260%* | i | -44%* | 38%* | 40%* | i
CN1C=CC=C/C1=C1\SC(=S)N(c2ccccc2)C1=O | i | i | i | i | i | nt | nt | nt | nt | nt | nt
COC(=O)c1cc(NC(=O)CSc2nnc(N)s2)ccc1Cl | i | i | i | i | -7.1* | i | i | i | i | i | i
Cc1cccn2c(=O)c3cc(C(=O)NCCN4CCOCC4)c(=N)n(CCCN4CCOCC4)c3nc12 | i | i | i | i | -5* | 189%* | 164%* | 32%* | 46%* | 61%* | nt
O=C1COc2ccc(C(=O)COc3ccc([N+](=O)[O-])cc3)cc2N1 | i | i | i | i | i | nt | nt | nt | nt | nt | nt
Nc1[nH]n2c(=O)cc(-c3ccccc3)nc2c1N=Nc1ccccc1 | i | i | i | i | -8* | nt | nt | nt | nt | 77%* | i | TRPC4 spec 2=50%*;TRPC4 spec=-20%*;HEK293 MPD ctr 2-1=i;HEK293 MPD ctr-1=-316%*
CC(C)Cc1ccc(CN2CCCC(NC(=O)CCN3CCCCC3=O)C2)cc1 (centres undefined) | i | i | i | i | i | nt | nt | nt | nt | nt | nt
O=C(CCCSc1nc2ccccc2[nH]1)NC(c1ccccc1)c1ccccc1 | i | i | i | i | i | nt | nt | nt | nt | nt | nt
CCCc1ccc(C(=O)NNc2ccccc2F)cc1 | i | i | i | i | i | nt | nt | nt | nt | nt | nt
COc1ccc(NC(=O)Cn2nnc(-c3ccccc3NS(=O)(=O)c3ccccc3)n2)cc1 | i | i | i | i | i | nt | nt | nt | nt | nt | nt
Cc1ccc(S(=O)(=O)N2CCN(C(=O)CC(C)n3nc(C)c(Cl)c3C)CC2)cc1C (centres undefined) | i | i | i | i | i | nt | nt | nt | nt | nt | nt
Cc1ccc(NC(=O)CC(O)(C(F)(F)F)C(F)(F)F)c(Br)c1 | i | i | i | i | -6.1* | i | i | i | i | i | nt
COc1ccc(CCn2c(=N)c(C(=O)NCC3CCCO3)cc3c(=O)n4ccccc4nc32)cc1 (centres undefined) | i | i | i | i | -5.8* | -82%* | i | -22%* | 60%* | 58%* | i
CCOC(=O)c1cc2c(=O)n3ccccc3nc2n(CCCOC)c1=NC(=O)C(C)(C)C | i | i | i | i | -5.9* | -195%* | i | -27%* | 56%* | 50%* | i
CCc1ccc(OCC(=O)Nc2cccc3c2CCCC3)cc1 | i | i | i | i | -5* | i | i | i | i | i | i
Cc1nonc1C1CCCN1C(=O)c1cc(COc2ccc(F)cc2Cl)on1 (centres undefined) | i | i | i | i | i | nt | nt | nt | nt | nt | nt
COCCCn1c(=NC(C)=O)c(C#N)cc2c(=O)n3cccc(C)c3nc21 | i | i | i | i | -6* | -140%* | i | -42%* | 28%* | i | i
COc1ccc(C2CC2/C(=N/O)c2ccccn2)cc1 (centres undefined) | i | i | i | i | i | nt | nt | nt | nt | nt | nt
O=C(CN1CCOCC1)Nc1c2c(nc3ccccc13)N(Cc1ccccc1)CC2 | i | i | i | i | i | nt | nt | nt | nt | nt | nt
O=C(Nc1cccc(NC(=O)c2ccc(Br)o2)n1)c1ccc(Br)o1 | i | i | i | i | -6.3* | i | i | i | i | i | i
CNC(=S)N/N=C(\C)c1ccccc1 | i | i | i | i | i | nt | nt | nt | nt | nt | nt
